This note sets out measurements from ChEMBL document CHEMBL1129329, “Structure-activity studies of 6-substituted decahydroisoquinoline-3-carboxylic acid AMPA receptor antagonists. 2. Effects of distal acid bioisosteric substitution, absolute stereochemical preferences, and in vivo activity” (J Med Chem, 1996).

pIC50: −log10 of the molar value.

The target in test [1] is T1, Glutamate receptor ionotropic, AMPA (Rattus norvegicus, UniProt P19490+P19491+P19492+P19493). Briefly: (§1) Binding affinity against Ionotropic glutamate receptor AMPA using [3H]AMPA 19755 radioligand. The class given is protein-complex assay.
The target in test [2] is Glutamate receptor ionotropic, kainate. The test is described as follows: Binding affinity against Ionotropic glutamate receptor kainate using [3H]-Kainic acid 19755 radioligand. The class given is protein-complex assay. The gist of the method:
(§2)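 Displacement of radioligand binding in rat cortical tissue: [3H]AMPA for AMPA sites, [3H]kainic acid for kainate sites. Assays run in triplicate unless otherwise indicated; some IC50 values come from a single assay.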

Test [3] deals with Glutamate NMDA receptor. Briefly: Affinity of [3H]-CGS- 19755 radioligand to rat N-methyl-D-aspartate (NMDA) receptor. It counts as protein-complex assay.
For test [4], the target named is T1, Glutamate receptor ionotropic, AMPA. The test is described as follows: Antagonism at AMPA receptor by inhibition of depolarizations induced by 40 uM AMPA in rat cortical slice preparation. The class given is functional.
Test [5] concerns the target Glutamate receptor ionotropic, kainate. Briefly: Antagonism at Ionotropic glutamate receptor kainate by inhibition of depolarizations induced by 10 uM kainic acid in rat cortical slice preparation. It counts as functional.
Test [6] addresses Glutamate NMDA receptor. Briefly: Antagonism at NMDA receptor by inhibition of depolarizations induced by 40 uM NMDA in rat cortical slice preparation. It counts as functional.
In test [7] the test system is Mus musculus. The test is described as follows: Effective dose to block maximal electroshock-induced convulsions in mice, administered intraperitoneally. It counts as functional. Conditions: ip.
Test [8] deals with Mus musculus. The test is described as follows: (§3) Effective dose to produce neurological impairments in mice using the horizontal screen assay, administered intraperitoneally. It counts as functional. Conditions: ip. An outline of the steps:
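Mice dosed intraperitoneally 30 min before testing were placed on a horizontal screen, which was then turned upside down. Unimpaired mice climb back to the top within 2 min; failure indicates neurological impairment. This was done before MES testing.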

For test [9], the system named is Mus musculus. The test is described as follows: Effective dose to block ATPA-induced muscle rigidity in mice at a dose of 30 mg/kg administered intraperitoneally. The conditions noted are these: ip.
Test [10] concerns the target T1, Glutamate receptor ionotropic, AMPA. The test is described as follows: Compound was tested for Ionotropic glutamate receptor AMPA antagonistic activity by measuring its ability to inhibit depolarizations induced by 40 uM AMPA in rat cortical slice preparation. It counts as functional.
For test [11], the target named is Glutamate NMDA receptor. The test is described as follows: Compound was tested for NMDA receptor antagonistic activity by measuring its ability to inhibit depolarizations induced by 40 uM NMDA in rat cortical slice preparation. The class given is functional.
The target of test [12] is Glutamate receptor ionotropic, kainate. The test is described as follows: Compound was tested for Ionotropic glutamate receptor kainate antagonistic activity by measuring its ability to inhibit depolarizations induced by 10 uM kainic acid in rat cortical slice preparation. The class given is functional.
Test [13] concerns Mus musculus. The test is described as §3. The class given is functional. The conditions noted are these: ip. The gist of the method:
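Mice dosed ip 30 min beforehand are placed on a horizontal screen, which is then turned upside down. Unimpaired mice climb back to the top within 2 min.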
This is another data set of the same source.

Test [14] concerns the target T2, Glutamate receptor ionotropic, AMPA (Rattus norvegicus) (UniProt P19491+P19492+P19493+P19490). Briefly: Compound was tested for AMPA receptor antagonistic activity by measuring its ability to inhibit depolarizations induced by 40 uM AMPA in rat cortical slice preparation at 100 uM. It counts as functional.
Test [15] has as its target T2, Glutamate receptor ionotropic, AMPA (Rattus norvegicus). The test is described as §1. Conditions: concentration not given here. The class given is protein-complex assay. The gist of the method: as §2

By pIC50 is commonly meant the IC50 on a negative log10 scale, so that one unit is a factor of ten. A high value points to a small IC50. As for `O=C(O)[C@@H]1C[C@H]2C[C@@H](CS(=O)(=O)c3nnc[nH]3)CC[C@H]2CN1` (stereo in doubt; (-)36), the pIC50 in test [1] was 6.22; in test [2], under 4.00; at Glutamate NMDA receptor [3], under 4.00.

As for `CCOC(=O)[C@@H]1C[C@H]2C[C@@H](CCC(=O)NS(C)(=O)=O)CC[C@H]2CN1C(=O)OC`, the pIC50 (in [4]; in [1]; in test [5]; in test [2]; on Glutamate NMDA receptor [6]; at Glutamate NMDA receptor [3]) was under 4.00 in each case.

Take `O=C(O)[C@@H]1C[C@H]2C[C@H](CCP(=O)(O)O)CC[C@H]2CN1`: the pIC50 in test [4] was under 4.00; in test [1], under 5.00; in test [5] it was under 4.00; on Glutamate NMDA receptor [6] it was under 4.00; at Glutamate NMDA receptor [3], under 5.00.

As a reminder, the ED50 is the midpoint of the dose-response relation. Higher therefore signals weaker potency. Consider `O=C(O)[C@@H]1C[C@H]2C[C@@H](CCc3nn[nH]n3)CC[C@H]2CN1` (racemic) [TEZAMPANEL ANHYDROUS], for which the ED50 in the test on Mus musculus [7] was determined as 9 mg/kg; in the test on Mus musculus [8] it was 19.6 mg/kg; in the test on Mus musculus [9], 3.6 mg/kg.

For `CCOC(=O)[C@@H]1C[C@H]2C[C@@H](CCC(=O)NS(=O)(=O)c3ccccc3)CC[C@H]2CN1C(=O)OC`, the pIC50 (in [4]; in test [1]; in test [5]; in [2]; against Glutamate NMDA receptor [6]; at Glutamate NMDA receptor [3]) was under 4.00 throughout.

Take `CCOC(=O)[C@@H]1C[C@H]2C[C@@H](CCc3cc(OC)no3)CC[C@H]2CN1C(=O)OC`: the pIC50 on Glutamate NMDA receptor [6] and at Glutamate NMDA receptor [3] was under 4.00 throughout.

Turning to `O=C(O)[C@H]1C[C@@H]2C[C@H](CCc3nnn[nH]3)CC[C@@H]2CN1`, the pIC50 in [4], in test [1], in test [5] and in test [2] was under 4.00 each time.

On to `O=C(O)[C@H]1C[C@@H]2C[C@H](CS(=O)(=O)c3nc[nH]n3)CC[C@@H]2CN1`, for which the pIC50 in test [1] is 4.63; in [2] it was under 4.00; on Glutamate NMDA receptor [3], 4.22.

Regarding `O=C(O)CC[C@@H]1CC[C@H]2CN[C@H](C(=O)O)C[C@H]2C1`, the pIC50 (in [4]; in [1]; in test [5]; in test [2]; against Glutamate NMDA receptor [6]; at Glutamate NMDA receptor [3]) was under 4.00 throughout.

Turning to `O=C(O)[C@@H]1C[C@H]2C[C@H](CSc3nn[nH]n3)CC[C@H]2CN1` (stereo in doubt; (-)28), the pIC50 in test [10] was under 4.00; in test [1], 4.15; in test [2] it was under 4.00; at Glutamate NMDA receptor [11], 4.21; on Glutamate NMDA receptor [3], 4.53; in [12], under 4.00.

For `O=C(O)[C@@H]1C[C@H]2C[C@H](CCc3cc(O)no3)CC[C@H]2CN1`, the pIC50 (in test [1]; in test [2]; on Glutamate NMDA receptor [3]) was under 4.00 in each case. For the same compound, the ED50 is 31.1 mg/kg with Mus musculus [7], over 100 mg/kg in the test on Mus musculus [13] and 8.8 mg/kg with Mus musculus [9].

On to `O=C(O)[C@@H]1C[C@H]2C[C@@H](CNc3nn[nH]n3)CC[C@H]2CN1` (racemic), for which the pIC50 (in test [4]; in test [1]; in test [5]; in test [2]; on Glutamate NMDA receptor [6]; at Glutamate NMDA receptor [3]) was under 4.00 throughout.

As for `O=C(O)[C@@H]1C[C@H]2C[C@H](CCc3nnn[nH]3)CC[C@H]2CN1` (stereo in doubt; (+)49), the pIC50 is 4.66 in test [4], 4.50 in test [1], 4.54 in test [5] and 4.06 in test [2].

As usually defined, the inhibition is the drop in the measured response relative to a control, in per cent. Read a high inhibition as strong suppression. For the compound `O=C(O)[C@@H]1C[C@H]2C[C@@H](Cn3nnc(S)n3)CC[C@H]2CN1` (racemic), the inhibition is 55% in [14] and 57.9% in test [15]. The pIC50 in test [5] is under 4.00; in test [2], under 4.00; against Glutamate NMDA receptor [6], under 4.00; on Glutamate NMDA receptor [3], under 5.00.

`O=C(O)[C@@H]1C[C@H]2C[C@H](CCS(=O)(=O)O)CC[C@H]2CN1`: the negative-log IC50 (pIC50) (in test [4]; in test [1]; in test [5]; in [2]; on Glutamate NMDA receptor [6]; at Glutamate NMDA receptor [3]) was under 4.00 each time.

`O=C(O)[C@H]1C[C@@H]2C[C@H](CSc3nn[nH]n3)CC[C@@H]2CN1`: the pIC50 is 4.70 in test [10]; 4.66 in test [1]; under 4.00 in [2]; under 4.00 on Glutamate NMDA receptor [11]; under 5.00 on Glutamate NMDA receptor [3]; under 4.50 in [12].

With `O=C(O)[C@@H]1C[C@H]2C[C@@H](CCCc3nnn[nH]3)CC[C@H]2CN1`, the ED50 with Mus musculus [7], in the test with Mus musculus [8] and with Mus musculus [9] was over 100 mg/kg throughout.

On to `CCOC(=O)[C@@H]1C[C@H]2C[C@@H](CCP(=O)(OCC)OCC)CC[C@H]2CN1C(=O)OC`, for which the pIC50 (in test [4]; in [1]; in [5]; on Glutamate NMDA receptor [6]; on Glutamate NMDA receptor [3]) was under 4.00 throughout.

For `O=C(O)[C@@H]1C[C@H]2C[C@@H](CCS(=O)(=O)O)CC[C@H]2CN1`, the negative logarithm of the IC50 (pIC50) in test [4] is 4.50; in test [1], 4.94; in test [5] it was 4.00; in [2] it was under 4.00; against Glutamate NMDA receptor [6], under 4.00; at Glutamate NMDA receptor [3], 4.21.

Turning to `O=C(O)[C@@H]1C[C@H]2C[C@@H](CSc3nn[nH]n3)CC[C@H]2CN1` (racemic), the pIC50 in test [10] was 4.70; in [1], 6.05; in test [2], 4.52; at Glutamate NMDA receptor [11], under 4.00; at Glutamate NMDA receptor [3] it was 4.53.

For `O=C(O)[C@@H]1C[C@H]2C[C@@H](CCc3nn[nH]n3)CC[C@H]2CN1` [TEZAMPANEL ANHYDROUS], the pIC50 in test [4] was 5.74; in test [1], 4.85; in test [2], 4.55; on Glutamate NMDA receptor [3], 4.92.

In the case of `O=C(O)[C@@H]1C[C@H]2C[C@@H](CSc3nn[nH]n3)CC[C@H]2CN1`, the pIC50 in [10] is 5.85; in [1], 6.22; in [2], 4.80; on Glutamate NMDA receptor [11], 4.64; on Glutamate NMDA receptor [3], 4.74; in [12], under 4.50. The ED50 in the test on Mus musculus [7] turned out to be 8.5 mg/kg; in the test on Mus musculus [13], 20.1 mg/kg; with Mus musculus [9], 8.1 mg/kg.

On to `O=C(O)[C@H]1C[C@@H]2C[C@@H](CSc3nn[nH]n3)CC[C@@H]2CN1`, for which the pIC50 in test [10] is 5.05; in test [1], 4.75; in [2] it was 4.55; against Glutamate NMDA receptor [11], under 4.00; at Glutamate NMDA receptor [3], under 4.00; in test [12], 4.54.

In the case of `O=C(O)[C@@H]1C[C@H]2C[C@@H](CS(=O)(=O)c3nnc[nH]3)CC[C@H]2CN1` (stereo in doubt; 36), the pIC50 is 5.67 in test [4], 5.77 in [1], 5.00 in test [5] and under 4.00 against Glutamate NMDA receptor [6]. In addition, the 50% effective dose (ED50) stood at 9.5 mg/kg with Mus musculus [7] and 25.2 mg/kg with Mus musculus [8].

For the compound `O=C(O)[C@@H]1C[C@H]2C[C@@H](CSc3nc[nH]n3)CC[C@H]2CN1`, the pIC50 in test [10] is 4.16; in [1], under 5.00; in test [2], under 5.00; on Glutamate NMDA receptor [11], under 4.00; at Glutamate NMDA receptor [3], under 5.00; in test [12], under 4.00.

For the compound `O=C(O)[C@@H]1C[C@H]2C[C@H](CSc3nn[nH]n3)CC[C@H]2CN1` (stereo in doubt; (+/-)28), the pIC50 in test [10] is 5.21; in [1], 5.31; in [2], 4.43; on Glutamate NMDA receptor [11], under 4.00; on Glutamate NMDA receptor [3], 4.32.

Turning to `O=C(O)[C@@H]1C[C@H]2C[C@H](CCc3nnn[nH]3)CC[C@H]2CN1` (stereo in doubt; (-)49), the pIC50 at Glutamate NMDA receptor [3] was 4.11.

As to `O=C(CC[C@H]1CC[C@H]2CN[C@H](C(=O)O)C[C@H]2C1)Nc1nn[nH]n1`, the pIC50 in test [4] is 4.72; in [1] it was 4.14; in test [5] it was 4.15; in test [2], under 4.00; against Glutamate NMDA receptor [6], 4.08; on Glutamate NMDA receptor [3] it was under 4.00.
